Assay outcomes: PubChem BioAssay, several laboratories
CSN deneddyl inh: CSN deneddylation inhibition; inhibition, % at 12.5 µM; Purified CSN, SCF-Nedd8-OG deneddylation, fluorescence polarization; Q92905; hit rate 0.38% among 360,000;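 active = pattern-corrected inhibition above about 35%, with an unprinted fluorescence ratio check between 0.5 and 1.5, limit read from the data, passing the limit was not always enough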;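 note: 0% = enzyme with substrate and 100% = substrate without enzyme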
Target sequence (Q92905 whole entry, looked up, one chain of several): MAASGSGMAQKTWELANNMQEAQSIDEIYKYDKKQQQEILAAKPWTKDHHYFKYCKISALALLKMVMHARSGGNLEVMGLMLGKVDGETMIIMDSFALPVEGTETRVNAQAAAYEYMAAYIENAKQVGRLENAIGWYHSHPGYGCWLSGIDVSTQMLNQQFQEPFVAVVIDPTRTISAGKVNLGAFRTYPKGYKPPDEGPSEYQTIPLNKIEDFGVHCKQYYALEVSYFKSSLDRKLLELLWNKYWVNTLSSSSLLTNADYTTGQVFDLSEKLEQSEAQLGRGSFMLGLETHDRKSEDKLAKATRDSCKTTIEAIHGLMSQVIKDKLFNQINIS
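Schedule: reaction 90 min, room temperature / Assay system: HEK293T-derived human Csn5 enzyme / Input: Csn5 at 0.24 nM final / Measure: inhibition of Csn5 cleavage, % / Control set: substrate-only high control, full reaction low control / Technique: fluorescence polarization of the substrate / Buffer or medium: Tris/NaCl/DTT buffer, pH 7.5 / Reagent: SCFSkp2-Nedd8OG substrate at 10 nM final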
LEDGF integ inh: blocks HIV-1 LEDGF/p75-dependent DNA integration; TR-FRET IN-LEDGF/p75 DNA integration, Eu/Cy5; inhibition, % at 3.7 µM; hit rate 0.64% among 370,000; AID 743269;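 active = inhibition above the screen-wide mean plus 3 SD, cut at about 13% in these data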;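 note: signal is the Cy5 over europium emission ratio at 671 and 618 nm; 0% = plate median of compound wells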
ATG4B inh: inhibitors of human ATG4B cysteine protease | AID 504462 | hit rate 0.51% among 340,000 | inhibition, % at 8.33 µM | ATG4B cleavage of LC3-PLA2, NBD-HPC fluorescence, 1 h; in the data active = inhibition above about 40%
rCAG RNA binder: molecules binding r(CAG) RNA repeats; r(CAG) RNA repeat, TO-PRO-1 dye displacement fluorescence; inhibition, % at 3 µM; hit rate 1.3% among 370,000; AID 651821;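 active = inhibition above the plate cutoff, the mean of all test compounds on that plate plus 3 SD, cut at about 35% in these data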;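 note: 0% = DMSO alone and 100% = 100 µM mitoxantrone as full dye displacement; higher means more dye released from RNA so lower well fluorescence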
MBD2 inh: MBD2-methylated oligo binding inhibition; TR-FRET, MBD2 binding to methylated oligonucleotide; hit rate 0.31% among 370,000; Q9UBB5; AID 686964; inhibition, % at 4.4 µM; in the data active = inhibition above about 13%
Target sequence (Q9UBB5 whole entry, looked up): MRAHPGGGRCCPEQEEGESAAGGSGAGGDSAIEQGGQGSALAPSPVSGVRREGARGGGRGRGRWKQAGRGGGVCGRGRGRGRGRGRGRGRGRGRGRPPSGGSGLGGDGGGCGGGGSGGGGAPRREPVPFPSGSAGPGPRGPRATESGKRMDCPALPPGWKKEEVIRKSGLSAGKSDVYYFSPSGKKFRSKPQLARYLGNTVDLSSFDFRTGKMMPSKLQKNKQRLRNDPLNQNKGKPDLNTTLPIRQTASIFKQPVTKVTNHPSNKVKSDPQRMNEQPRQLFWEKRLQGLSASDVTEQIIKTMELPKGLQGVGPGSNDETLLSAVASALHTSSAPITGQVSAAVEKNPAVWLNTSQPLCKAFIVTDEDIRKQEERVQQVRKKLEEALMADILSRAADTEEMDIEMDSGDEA
UHRF1 MBD2 ctr: UHRF1 methyl-DNA binding inhibition; UHRF1 binding to methylated oligo, TR-FRET; inhibition, % at 4.4 µM; hit rate 0.75% among 370,000; AID 687016; in the data active = inhibition above about 21%;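 note: UHRF1 SRA domain binding a hemimethylated CpG hairpin DNA probe; 0% = median of test compound wells and 100% = reference inhibitor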
IN multimer act: counter-screen for LEDGF/p75 integration inhibitors: HIV-1 integrase multimerization activators. hit rate 17% among 2,000. TR-FRET HIV-1 integrase multimerization, biochemical. AID 1053131. shares compounds with LEDGF integ inh. activation, % at 7.7 µM; in the data active = activation above about 8.9%
TR-FRET interf: counter-screen for LEDGF/p75 integration inhibitors: TR-FRET optical interference; shares compounds with LEDGF integ inh; inhibition, % at 7.7 µM; TR-FRET optical interference counterscreen, HIV-1 IN multimerization; 2,000 tested, under 10 active;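 active = inhibition above the mean over all tested compounds plus 3 SD, which no compound reached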;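 note: 0% = integrase with antibodies and DMSO and 100% = antibodies without integrase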
LEDGF integ conf: confirmation of HIV-1 LEDGF/p75-dependent integration inhibitors; shares compounds with LEDGF integ inh; TR-FRET LEDGF/p75-dependent HIV-1 integration, biochemical; inhibition, % at 3.7 µM; hit rate 36% among 2,000; AID 1053136; in the data active = inhibition above about 14%
The depositor's hits bear a star; · = no result given; ! = repeats disagree. This is a sample that favours compounds with a hit; in the whole collection about 3.1% have one here.

SMILES	CSN deneddyl inh	LEDGF integ inh	ATG4B inh	rCAG RNA binder	MBD2 inh	UHRF1 MBD2 ctr	IN multimer act	TR-FRET interf	LEDGF integ conf
O=C(CCc1ccccc1)N[C@H]1[C@@H](OC(=O)c2cnccn2)CCC[C@@]12C(=O)N(Cc1ccccc1)c1ccccc12	·	5.4	·	2.6	-8.1	0.0	·	·	·
COc1ccccc1NC(=O)OCCN1CCCC12CCC(c1ccccc1)CC2 (stereo unspecified)	·	-2.6	·	·	-4.5	-0.6	·	·	·
O=c1cc(-c2ccc(O)c(O)c2)oc2cc(O)cc(O)c12	11.1	42.0*	-5.2	11.7	-6.4	-9.0	15.4*	-77.6	88.0*
CC(C)C(C#CC1CC1)N(Cc1ccc2c(c1)OCO2)C(N)=NC(=O)/C=C/c1ccccc1 (stereo unspecified)	·	-3.9	·	5.7	0.5	-2.8	·	·	·
CCCC/C=C1/C(c2ccccc2)N(Cc2ccc(OC)cc2OC)C2=NC(c3ccccc3)CC(=O)N21 (stereo unspecified)	·	-3.9	·	·	3.4	1.4	·	·	·
COc1cc(/C=N\Nc2nncn2N)ccc1OC(C)=O	0.3	58.4*	2.0	-3.3	2.0	8.1	-0.3	1.1	2.2
O=C(O)c1ccc(S(=O)(=O)c2ccc3c(c2)C(=O)N(c2ccc(O)cc2)C3=O)cc1	-0.4	15.9*	-1.6	0.6	-8.8	6.1	1.6	-8.0	6.6
Cc1ccc(-n2c(SCC(=O)Nc3ccc(Oc4ccccc4)cc3)nnc2-c2ccco2)cc1	·	-1.1	·	9.0	2.2	-2.8	·	·	·
CCOC(=O)c1ccc(NC(=O)c2nc[nH]c2C(=O)NC)cc1	7.8	18.3*	-17.7	3.3	-5.0	-1.5	0.0	0.2	-0.7
OCCOCCOc1ccc(-c2nn[nH]n2)cc1	1.8	17.1*	-5.4	1.7	-0.9	23.6*	-1.0	3.6	-8.1
CCCCCn1nnnc1C1(C)CCCCC(=O)N1Cc1ccco1 (stereo unspecified)	·	6.1	·	1.3	-6.2	-4.9	·	·	·
COc1ccc(NC(=O)CN2CCC(NC(=O)C3CCCCC3)CC2)c([N+](=O)[O-])c1	0.2	18.4*	4.4	-2.3	-1.8	0.0	-1.6	7.9	1.5
CCc1ccc(NC(=O)COC(=O)/C=C/c2ccco2)cc1	6.9	26.8*	6.5	15.8	4.5	24.8*	2.4	-8.9	0.4
Cc1cc(C(=O)COc2cccnc2[N+](=O)[O-])c(C)n1Cc1cccs1	-3.5	13.7*	0.2	5.3	-1.0	1.4	1.5	-7.6	5.0
COc1ccc(N=C2S/C(=C\c3ccc(N4CCOCC4)o3)C(=O)N2CCc2c[nH]c3ccccc23)cc1	122.3	·	·	·	·	·	·	·	·
Cn1c(=O)c2ccccc2n(Cc2cccc(F)c2)c1=O	0.8	21.3*	6.8	-1.0	-0.4	4.2	0.9	-3.4	-0.5
Cc1nnc(-c2ccc(Oc3ccc(Br)cc3)c([N+](=O)[O-])c2)o1	-1.7	16.4*	-1.9	-1.5	4.6	0.3	-0.3	1.7	-7.2
CC(C)(C)c1cc(=O)n(-c2ccccc2)[nH]1	-8.6	22.3*	9.4	3.7	9.3	15.3	-2.0	7.0	10.8
CCc1nnc(N/N=C/c2ccc(-c3ccc([N+](=O)[O-])cc3)o2)n1N	-0.9	45.9*	-11.2	4.2	-6.6	-2.3	8.7	-30.7	3.8
O=C(CSc1nc2ccccc2c(=O)n1-c1ccccc1)c1cccc([N+](=O)[O-])c1	3.3	0.9	-2.8	1.0	1.7	0.6	·	·	·
COc1ccc(CN2C(=O)c3ccccc3C(/C=N/OCc3ccc(Cl)cc3)C2=O)cc1 (stereo unspecified)	-2.9	-2.2	28.0	13.6	-3.7	-7.2	·	·	·
O=c1c2ccccc2c(/C=N/n2cnnc2)c(O)n1-c1ccccc1	5.7	4.1	14.1	21.3	-4.6	-3.5	·	·	·
COc1ccc(CNC(=O)CCSCc2cccc(Cl)c2)cc1	-3.5	2.3	-1.1	-1.1	-3.0	-1.0	·	·	·
CCCCNC(=O)OCCCN1CCC2(CCC(c3ccccc3)CC2)C1 (stereo unspecified)	·	0.9	·	-1.3	-3.4	5.1	·	·	·
O=[N+]([O-])c1ccc2nc(-c3ccncc3)[nH]c2c1	-1.9	45.7*	-5.7	2.0	-6.0	-6.9	-0.7	3.3	3.6
SMILES	CSN deneddyl inh	LEDGF integ inh	ATG4B inh	rCAG RNA binder	MBD2 inh	UHRF1 MBD2 ctr	IN multimer act	TR-FRET interf	LEDGF integ conf
Nn1cnnc1N/N=C/c1cc(Br)cc(Br)c1O	14.2	44.4*	2.0	11.7	4.2	4.0	0.7	-2.1	-15.9
COc1ccccc1N1CCN(Cc2nc(N)nc(Nc3ccc(C)c(Cl)c3)n2)CC1	-0.4	13.5*	-15.7	10.6	-4.9	-3.4	1.8	-9.2	4.9
Cc1ccc(C)c(N2CCN(C(=O)c3ccc4nc(-c5ccco5)c(-c5ccco5)nc4c3)CC2)c1	41.0	40.4*	15.2	29.4	-9.8	0.4	3.8	-13.9	21.6*
CCN(C[C@H]1N[C@@](CC)(C(=O)OC)[C@H]2C(=O)N(Cc3ccccc3)C(=O)[C@@H]12)C(=O)Nc1ccc(C(F)(F)F)cc1	3.2	65.5*	-5.8	0.2	3.1	0.8	-1.9	9.7	-5.0
CCCCCCNC(=O)C1CSCCS(=O)(=O)N1Cc1ccc(OC)cc1 (stereo unspecified)	·	0.5	·	0.3	2.2	-4.8	·	·	·
O=S(=O)(c1ccccc1F)N1CCC(c2nc3ccccc3o2)CC1	·	0.2	·	3.3	0.0	-0.7	·	·	·
Clc1ccc2oc(-c3ccccc3)nc2c1	-4.4	19.4*	-5.0	2.2	2.0	8.8	5.8	-20.2	4.0
O=c1/c(=C/c2ccco2)sc2n1CN(c1ccccc1)CN=2	-4.1	17.4*	-7.4	1.6	-6.5	-2.1	1.5	-7.7	4.3
CCN(CC)S(=O)(=O)c1cccc(C(=O)NN2Cc3ccccc3C2=N)c1	5.7	-8.8	2.7	-1.7	-0.7	2.7	·	·	·
O=C(COC(=O)/C=C/c1ccco1)Nc1cc(S(=O)(=O)N2CCOCC2)ccc1Cl	-1.3	15.1*	-7.1	10.3	2.3	17.3	1.1	-5.7	-12.6
Oc1ccc(NCc2cccc(OCc3ccccc3)c2)cc1	23.0	15.8*	10.1	10.5	-8.0	-1.3	8.9*	-44.8	40.6*
COC(=O)c1cc(-c2ccccc2)c(=O)n2c1CCC2	·	-0.9	·	0.2	1.9	0.8	·	·	·
COc1cc2c(C#N)c(N3CCOCC3)nc(N)c2c(N)n1	18.1	1.9	-5.0	2.2	-1.2	-11.0	·	·	·
